From ChEMBL document CHEMBL1275556, “High prevalence of plasmid-mediated quinolone resistance genes qnr and aac(6')-Ib-cr in clinical isolates of Enterobacteriaceae from nine teaching hospitals in China” (2008)

Experiments:
[1] = system: Escherichia coli; experiment: Antimicrobial activity against aac(6')-Ib-cr-negative Escherichia coli PU12T harboring wild-type GyrA, GyrB, ParC and qnrS genes by agar dilution method; type: functional
In short: (§1)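 MICs were determined by the CLSI agar dilution method (M7-A7) and interpreted against CLSI M100-S17 breakpoints.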

[2] = system: Citrobacter freundii; experiment: Antimicrobial activity against aac(6')-Ib-cr-positive Citrobacter freundii PU55 harboring GyrA T83I, ParC S80I mutant, wild-type GyrB, qnrA genes by agar dilution method; type: functional; in short: as §1
[3] = system: Citrobacter freundii; experiment: Antimicrobial activity against aac(6')-Ib-cr-positive Citrobacter freundii PU55T harboring wild-type GyrA, ParC, GyrB and qnrA genes by agar dilution method
[4] = system: Enterobacter cloacae; experiment: Antimicrobial activity against aac(6')-Ib-cr-negative Enterobacter cloacae SH39 harboring GyrA S83I, ParC S80I mutant, wild-type GyrB and qnrA genes by agar dilution method; type: functional
[5] = system: Enterobacter cloacae; experiment: Antimicrobial activity against aac(6')-Ib-cr-negative Enterobacter cloacae SH39T harboring qnrA gene by agar dilution method; type: functional
[6] = system: Klebsiella pneumoniae; experiment: Antimicrobial activity against aac(6')-Ib-cr-negative Klebsiella pneumoniae SY22 harboring GyrA S83I, ParC S80I mutant, wild-type GyrB and qnrS genes by agar dilution method; type: functional; in short: as §1
[7] = system: Klebsiella pneumoniae; experiment: Antimicrobial activity against aac(6')-Ib-cr-negative Klebsiella pneumoniae SY22T harboring qnrS gene by agar dilution method; type: functional; in short: as §1
[8] = system: Klebsiella pneumoniae; experiment: Antimicrobial activity against aac(6')-Ib-cr-positive Klebsiella pneumoniae SY26 harboring GyrA S83I, ParC S80I mutant, wild-type GyrB and qnrB genes by agar dilution method; type: functional
In short: (§2)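 MICs were determined on clinical isolates by CLSI agar dilution (M7-A7) and interpreted against CLSI M100-S17 breakpoints.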

[9] = system: Klebsiella pneumoniae; experiment: Antimicrobial activity against aac(6')-Ib-cr-positive Klebsiella pneumoniae SY26T harboring wild-type GyrA, ParC, GyrB and qnrB genes by agar dilution method; type: functional
In short: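 Transconjugants were made by conjugating a qnr/aac(6')-Ib-cr donor with azide-resistant E. coli J53. MICs were read by CLSI agar dilution (M7-A7) and interpreted per M100-S17.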

[10] = system: Citrobacter freundii; experiment: Antimicrobial activity against aac(6')-Ib-cr-positive Citrobacter freundii TJ15 harboring GyrA T83I, ParC S80I mutant, wild-type GyrB, qnrB genes by agar dilution method; type: functional; in short: as §1
[11] = system: Citrobacter freundii; experiment: Antimicrobial activity against aac(6')-Ib-cr-positive Citrobacter freundii TJ15T harboring wild-type GyrA, ParC, GyrB genes by agar dilution method; type: functional; in short: as §1
[12] = system: Enterobacter cloacae; experiment: Antimicrobial activity against aac(6')-Ib-cr-negative Enterobacter cloacae WH42 harboring wild-type GyrA, ParC, GyrB and qnrA genes by agar dilution method; type: functional
[13] = system: Enterobacter cloacae; experiment: Antimicrobial activity against aac(6')-Ib-cr-negative Enterobacter cloacae WH42T harboring qnrA gene by agar dilution method; type: functional
[14] = system: Klebsiella pneumoniae; experiment: Antimicrobial activity against aac(6')-Ib-cr-positive Klebsiella pneumoniae WH99 harboring wild-type GyrA, ParC, GyrB and qnrB genes by agar dilution method; type: functional; in short: as §2
[15] = system: Klebsiella pneumoniae; experiment: Antimicrobial activity against aac(6')-Ib-cr-positive Klebsiella pneumoniae WH99T harboring qnrB gene by agar dilution method; type: functional
In short: (§3)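 Transconjugants were made by conjugating a qnr/aac(6')-Ib-cr donor with azide-resistant E. coli J53. Selection used Trypticase soy agar with sodium azide 150 µg/ml and sulfamethoxazole 180 µg/ml. […] MICs were read by CLSI agar dilution (M7-A7) and interpreted per M100-S17.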

[16] = system: Escherichia coli; experiment: Antimicrobial activity against Escherichia coli J53 harboring wild-type GyrA, ParC, GyrB genes by agar dilution method
[17] = system: Escherichia coli; experiment: Antimicrobial activity against aac(6')-Ib-cr-negative Escherichia coli PU12 harboring GyrA S83L mutant, wild-type GyrB, ParC and qnrS genes by agar dilution method; type: functional; in short: as §1
[18] = system: Escherichia coli; experiment: Antimicrobial activity against aac(6')-Ib-cr-positive Escherichia coli FJ3 harboring GyrA S83L, ParC S80R mutant, wild-type GyrB and qnrB genes by agar dilution method; type: functional; in short: as §1
[19] = system: Escherichia coli; experiment: Antimicrobial activity against aac(6')-Ib-cr-positive Escherichia coli FJ3T harboring wild-type GyrA, ParC, GyrB and qnrB genes by agar dilution method
[20] = system: Enterobacter cloacae; experiment: Antimicrobial activity against aac(6')-Ib-cr-negative Enterobacter cloacae FJ61 harboring GyrA S83I, GyrA D87A, ParC S80I mutant, wild-type GyrB and qnrS genes by agar dilution method; type: functional
[21] = system: Enterobacter cloacae; experiment: Antimicrobial activity against aac(6')-Ib-cr-negative Enterobacter cloacae FJ61T harboring qnrS gene by agar dilution method; type: functional
[22] = system: Enterobacter cloacae; experiment: Antimicrobial activity against aac(6')-Ib-cr-positive Enterobacter cloacae FJ63 harboring GyrA S83I, GyrA D87A, ParC S80I mutant, wild-type GyrB and qnrS genes by agar dilution method; type: functional
[23] = system: Enterobacter cloacae; experiment: Antimicrobial activity against aac(6')-Ib-cr-positive Enterobacter cloacae FJ63T harboring qnrS gene by agar dilution method; type: functional
[24] = system: Enterobacter cloacae; experiment: Antimicrobial activity against aac(6')-Ib-cr-negative Enterobacter cloacae FJ67 harboring […] and qnrS genes by agar dilution method; type: functional
[25] = system: Enterobacter cloacae; experiment: Antimicrobial activity against aac(6')-Ib-cr-negative Enterobacter cloacae FJ67T harboring qnrS gene by agar dilution method; type: functional
[26] = system: Klebsiella pneumoniae; experiment: Antimicrobial activity against aac(6')-Ib-cr-positive Klebsiella pneumoniae GZ40 harboring GyrA S83I, ParC S80I mutant, wild-type GyrB and qnrB genes by agar dilution method; type: functional; in short: as §1
[27] = system: Klebsiella pneumoniae; experiment: Antimicrobial activity against aac(6')-Ib-cr-positive Klebsiella pneumoniae GZ40T harboring qnrB gene by agar dilution method
[28] = system: Enterobacter cloacae; experiment: Antimicrobial activity against aac(6')-Ib-cr-negative Enterobacter cloacae GZ47 harboring qnrB and qnrS genes by agar dilution method; type: functional
[29] = system: Enterobacter cloacae; experiment: Antimicrobial activity against aac(6')-Ib-cr-negative Enterobacter cloacae GZ47T harboring qnrB gene by agar dilution method; type: functional
[30] = system: Enterobacter cloacae; experiment: Antimicrobial activity against aac(6')-Ib-cr-negative Enterobacter cloacae GZ51 harboring qnrA gene by agar dilution method; type: functional
[31] = system: Enterobacter cloacae; experiment: Antimicrobial activity against aac(6')-Ib-cr-negative Enterobacter cloacae GZ51T harboring qnrA gene by agar dilution method; type: functional
[32] = system: Citrobacter freundii; experiment: Antimicrobial activity against aac(6')-Ib-cr-positive Citrobacter freundii JN1 harboring GyrA T83I, ParC S80I mutant, wild-type GyrB and qnrA genes by agar dilution method; type: functional; in short: as §1
[33] = system: Citrobacter freundii; experiment: Antimicrobial activity against aac(6')-Ib-cr-positive Citrobacter freundii JN1T by agar dilution method; type: functional; in short: as §1
[34] = system: Klebsiella pneumoniae; experiment: Antimicrobial activity against aac(6')-Ib-cr-positive Klebsiella pneumoniae JN132 harboring GyrA S83I, ParC S80I mutant, wild-type GyrB and qnrB genes by agar dilution method; type: functional; in short: as §2
[35] = system: Klebsiella pneumoniae; experiment: Antimicrobial activity against aac(6')-Ib-cr-positive Klebsiella pneumoniae JN132T harboring qnrB gene by agar dilution method; type: functional; in short: as §3
[36] = system: Klebsiella pneumoniae; experiment: Antimicrobial activity against aac(6')-Ib-cr-positive Klebsiella pneumoniae JN41 harboring GyrA S83I, ParC S80I mutant, wild-type GyrB and qnrB genes by agar dilution method; type: functional; in short: as §2
[37] = system: Klebsiella pneumoniae; experiment: Antimicrobial activity against aac(6')-Ib-cr-positive Klebsiella pneumoniae JN41T harboring qnrB gene by agar dilution method; type: functional; in short: as §3
[38] = system: Citrobacter freundii; experiment: Antimicrobial activity against aac(6')-Ib-cr-negative Citrobacter freundii JN64 harboring GyrA T83I, wild-type ParC, GyrB and qnrA genes by agar dilution method; type: functional; in short: as §1
[39] = system: Citrobacter freundii; experiment: Antimicrobial activity against aac(6')-Ib-cr-negative Citrobacter freundii JN64T harboring qnrA gene by agar dilution method; type: functional; in short: as §1
[40] = system: Citrobacter freundii; experiment: Antimicrobial activity against aac(6')-Ib-cr-positive Citrobacter freundii JS33 harboring GyrA T83I mutant, wild-type ParC, GyrB, qnrA and qnrB genes by agar dilution method; type: functional; in short: as §1
[41] = system: Citrobacter freundii; experiment: Antimicrobial activity against aac(6')-Ib-cr-positive Citrobacter freundii JS33T harboring qnrA gene by agar dilution method; type: functional; in short: as §1

Measured: MIC

Cc1cc(NS(=O)(=O)c2ccc(N)cc2)no1 [SULFAMETHOXAZOLE]
32 µg/mL: [33]
16 µg/mL: [7] | [16] | [20] | [21]
256 µg/mL: [5] | [29] | [32]
64 µg/mL: [6]
> 256 µg/mL: all other assays above

GENTAMICIN
128 µg/mL: [6] | [14] | [15] | [18] | [20] | [29]
2 µg/mL: [17] | [24]
32 µg/mL: [7]
8 µg/mL: [4] | [13]
16 µg/mL: [12] | [41]
4 µg/mL: [5]
> 256 µg/mL: [8] | [9] | [22] | [23] | [30] | [31] | [34] | [35] | [38] | [39]
64 µg/mL: [40]
256 µg/mL: [10] | [28]
not listed: [3] | [16] | [19] | [27]
1 µg/mL: all other assays above

CC(C)(O/N=C(\C(=O)N[C@@H]1C(=O)N2C(C(=O)[O-])=C(C[n+]3ccccc3)CS[C@H]12)c1csc(N)n1)C(=O)O [CEFTAZIDIME]
128 µg/mL: [22] | [28]
16 µg/mL: [9] | [13] | [14] | [20] | [40]
2 µg/mL: [4] | [11] | [19] | [29] | [36] | [39]
1 µg/mL: [1] | [7] | [33] | [37]
256 µg/mL: [8] | [12] | [26]
4 µg/mL: [6] | [10] | [15] | [17] | [18] | [23] | [24] | [25]
64 µg/mL: [2] | [30] | [32] | [38]
32 µg/mL: [31] | [34] | [35]
